In series [1] the test system is MRC5. In words: In Vitro cytotoxicity on MRC-5 cells. As to conditions: Homo sapiens. Type of series: functional. The essentials: (§1)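 MRC-5 human diploid embryonic lung cells seeded at 5 000/well, washed after 24 h, then given 2-fold drug dilutions (25, 12.5, 6.25, 3.13 µM) in RPMI + 5% FCS, final DMSO below 0.5%. Incubated 7 days at 37 °C, 5% CO2. MTT colorimetric read-out, scored as % reduction of absorbance at 540 nm versus untreated controls.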

The test system of series [2] is MRC5. In words: Cytotoxicity on MRC-5 cells at 25 uM. The series is classed as functional. The note with it: Homo sapiens. The essentials: as §1
The subject of series [3] is MRC5. In words: Cytotoxicity on MRC-5 cells at 12.5 uM. Type of series: functional. As to conditions: Homo sapiens. The essentials:
as §1

The test system of series [4] is Trypanosoma cruzi. Kind of series: In Vitro evaluation for the percentage of activity towards Trypanosoma cruzi at 1.56 uM Concentration; Toxic upon mouse primary peritoneal macrophages. Type of series: functional. The essentials:
(§2)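 Mouse peritoneal macrophages, 30 000/well, infected after 24 h with about 100 000 T. cruzi trypomastigotes per well plus 2-fold drug dilutions (12.5–1.56 µM). Incubated 4 days at 37 °C, 5% CO2. Methanol-fixed, Giemsa-stained and scored microscopically as % reduction of total parasite load (free trypomastigotes plus intracellular amastigotes) versus untreated controls.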

For series [5], the system named is Leishmania infantum. Kind of series: Percentage of activity against Leishmania infantum at 12.5 uM Concentration; Toxic upon mouse primary peritoneal macrophages. Type of series: functional, organism-based. An outline of the steps: (§3)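 Starch-stimulated mouse peritoneal macrophages, 30 000/well, infected after 24 h with spleen-derived L. infantum amastigotes (10:1) together with 2-fold drug dilutions (12.5–1.56 µM). Incubated 7 days at 37 °C, 5% CO2. Wright-stained slides scored microscopically as % reduction of total parasite load or of infected macrophages. Uninfected treated cultures judged microscopically for macrophage toxicity.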

The test system of series [6] is Leishmania infantum. Kind of series: (§4) In Vitro evaluation for the percentage of activity towards Leishmania infantum at 1.56 uM Concentration; Toxic upon mouse primary peritoneal macrophages. Type of series: functional, organism-based. The essentials: as §3
The subject of series [7] is Trypanosoma brucei. Kind of series: Percentage of activity against Trypanosoma brucei at 12.5 uM. Type of series: functional. An outline of the steps: (§5)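 Bloodstream-form T. brucei in HMI-9 medium, 10 000 parasites/well, exposed to 12.5, 6.25, 3.13 and 1.56 µM drug for 4 days. Read-out is % inhibition of parasite multiplication. Macrophage toxicity judged on mouse primary peritoneal macrophages.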

The test system of series [8] is Trypanosoma brucei. In words: Percentage of activity against Trypanosoma brucei at 1.56 uM. Type of series: functional. The essentials:
as §5

Series [9] has as its system Leishmania infantum. Kind of series: (§6) In Vitro evaluation for the percentage of activity towards Leishmania infantum at 3.13 uM Concentration; Toxic upon mouse primary peritoneal macrophages. The series is classed as functional, organism-based. An outline of the steps: as §3
Series [10] relates to Trypanosoma cruzi. In words: (§7) In Vitro evaluation for the percentage of activity towards Trypanosoma cruzi at 6.25 uM Concentration; Toxic upon mouse primary peritoneal macrophages. The series is classed as functional, organism-based. The essentials:
as §2

For series [11], the system named is MRC5. In words: Cytotoxicity on MRC-5 cells at 3.13 uM. As to conditions: Homo sapiens. The series is classed as functional. An outline of the steps: as §1
The test system of series [12] is Trypanosoma cruzi. Kind of series: Percentage of activity against Trypanosoma cruzi at 12.5 uM; Toxic upon mouse primary peritoneal macrophages. Type of series: functional, organism-based. The essentials:
as §2

Series [13] has as its system Trypanosoma brucei. Kind of series: Percentage of activity against Trypanosoma brucei at 3.13 uM. The series is classed as functional. The essentials:
as §5

The subject of series [14] is Trypanosoma cruzi. In words: (§8) In Vitro evaluation for the percentage of activity towards Trypanosoma cruzi at 3.13 uM Concentration; Toxic upon mouse primary peritoneal macrophages. The series is classed as functional, organism-based. The essentials:
as §2

Series [15] deals with MRC5. Kind of series: Cytotoxicity on MRC-5 cells at 6.25 uM. The series is classed as functional. As to conditions: Homo sapiens. An outline of the steps:
as §1

In a further series the test system is Plasmodium falciparum. Kind of series: In vitro sensitivity for Plasmodium falciparum FcB1R. Type of series: functional, organism-based. The essentials:
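Asynchronous P. falciparum cultures in human erythrocytes (0.5% parasitemia, 1% haematocrit) exposed to serially diluted drug for 24 h at 37 °C. [3H]hypoxanthine (0.5 µCi/well) then added for a further 24 h. Uptake compared with drug-free controls on the same plate. IC50 taken from the concentration–response curve, averaged over independent experiments. DMSO ≤0.1%.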

Series [16] has as its system Leishmania infantum. In words: Percentage of activity against Leishmania infantum at 6.25 uM; Toxic upon mouse primary peritoneal macrophages. Type of series: functional, organism-based. An outline of the steps: as §3
The subject of series [17] is Trypanosoma brucei. Kind of series: Percentage of activity against Trypanosoma brucei at 6.25 uM. The series is classed as functional. The essentials:
as §5

Series [18] has as its system Leishmania infantum. The series is described as §4. The series is classed as organism-based. An outline of the steps: as §3
Series [19] has as its system Trypanosoma cruzi. In words: In Vitro evaluation for the percentage of activity towards Trypanosoma cruzi at 12.5 uM Concentration; Toxic upon mouse primary peritoneal macrophages. Type of series: organism-based. The essentials:
as §2

Series [20] deals with Leishmania infantum. In words: In Vitro evaluation for the percentage of activity towards Leishmania infantum 6.25 uM Concentration; Toxic upon mouse primary peritoneal macrophages. Type of series: organism-based. An outline of the steps: as §3
Series [21] relates to Trypanosoma cruzi. Described as §8. The series is classed as ADME, organism-based. An outline of the steps:
as §2

The test system of series [22] is Leishmania infantum. In words: In Vitro evaluation for the percentage of activity towards Leishmania infantum at 12.5 uM Concentration; Toxic upon mouse primary peritoneal macrophages. Type of series: organism-based. An outline of the steps: as §3
The subject of series [23] is Trypanosoma cruzi. Described as §7. The series is classed as ADME, organism-based. The essentials: as §2
The test system of series [24] is Leishmania infantum. Described as §6. The series is classed as organism-based. An outline of the steps:
as §3

In series [25] the test system is Leishmania infantum. In words: In Vitro inhibition concentration against Amastigote form of Leishmania infantum.

Five compounds from ChEMBL document CHEMBL1133105, “Antimalarial, antitrypanosomal, and antileishmanial activities and cytotoxicity of bis(9-amino-6-chloro-2-methoxyacridines): influence of the linker” (J Med Chem, 2000) can be followed below.

pIC50: −log10 of the molar value.

A word on the CC50: it is the concentration that lowers cell viability or growth by half. Read a low CC50 as harm at low concentration. The term pIC50 denotes the IC50 on a negative log10 scale, so that one unit is a factor of ten. A higher pIC50 goes with a small IC50.

As to `O=C(Cn1ccnc1[N+](=O)[O-])NCc1ccccc1` [BENZNIDAZOLE], in the series with MRC5 [1], the half-maximal cytotoxic concentration (CC50) is over 50000 nM.
In the series on MRC5 [2], `COc1ccc2nc3cc(Cl)ccc3c(NCCCCNCCCNc3c4ccc(Cl)cc4nc4ccc(OC)cc34)c2c1` displayed a cytotoxicity at 25 µM of 100%. Moreover, the cytotoxicity at 12.5 µM in the series with MRC5 [3] stood at 100%. Moreover, the Cytotoxicity entry with Trypanosoma cruzi [4], with Leishmania infantum [5], with Leishmania infantum [6], in the series with Leishmania infantum [9], in the series with Trypanosoma cruzi [10] and in the series with Trypanosoma cruzi [12] was “Toxic” each time. Also, the Cytotoxicity result in the series with Trypanosoma cruzi [14] and in the series with Leishmania infantum [16] was “Toxic” throughout. Further, the “Inhibition of parasite multiplication” value in the series on Trypanosoma brucei [7] and with Trypanosoma brucei [17] was 100% in each case. Also, the “Percent inhibition of parasite multiplication” value (from here on “Percent inhibition”) with Trypanosoma brucei [8] was found to be 100%. The cytotoxicity at 3.13 µM in the series with MRC5 [11] was 100%. Besides, the Parasite growth inhibition in the series on Trypanosoma brucei [13] worked out at 100%. The same compound displayed a cytotoxicity at 6.25 µM in the series with MRC5 [15] of 100%. In the series on Plasmodium falciparum, this compound had a pIC50 of 7.21.
With `COc1ccc2nc3cc(Cl)ccc3c(NCCCN(CCCNc3c4ccc(Cl)cc4nc4ccc(OC)cc34)C(=O)CCC(N)=O)c2c1`, the Cytotoxicity result in the series on Leishmania infantum [18] is “Toxic”; with Trypanosoma cruzi [19] it was “Toxic”; with Leishmania infantum [20], “Toxic”; in the series with Trypanosoma cruzi [4], 95%; in the series on Trypanosoma cruzi [21], “Toxic”; with Leishmania infantum [22], “Toxic”. In addition, the Cytotoxicity result in the series on Trypanosoma cruzi [23] and with Leishmania infantum [24] was “Toxic” in each case. The compound also came in with a cytotoxicity at 25 µM in the series with MRC5 [2] of 100%. Further, the cytotoxicity at 12.5 µM in the series with MRC5 [3] came to 100%. Besides, the “Inhibition of parasite multiplication” value in the series with Trypanosoma brucei [7] and with Trypanosoma brucei [17] was 100% in each case. Also, in the series with Trypanosoma brucei [8], the “Percent inhibition” value was 100%. In the series with MRC5 [11], this compound showed a cytotoxicity at 3.13 µM of 100%. The compound further yielded a Parasite growth inhibition in the series on Trypanosoma brucei [13] of 100%. Moreover, the cytotoxicity at 6.25 µM in the series with MRC5 [15] was found to be 100%. The compound also had a pIC50 in the series on Plasmodium falciparum of 7.40.
On to `COc1ccc2nc3cc(Cl)ccc3c(NCCNCCNc3c4ccc(Cl)cc4nc4ccc(OC)cc34)c2c1`, for which the cytotoxicity at 25 µM in the series on MRC5 [2] turned out to be 100%. This compound also came in with a cytotoxicity at 12.5 µM in the series with MRC5 [3] of 100%. Moreover, the Cytotoxicity entry in the series with Trypanosoma cruzi [4], in the series on Leishmania infantum [5], with Leishmania infantum [6], in the series on Leishmania infantum [9], with Trypanosoma cruzi [10] and in the series with Trypanosoma cruzi [12] was “Toxic” in each case. The Cytotoxicity result in the series with Trypanosoma cruzi [14] and in the series with Leishmania infantum [16] was “Toxic” each time. For the same compound, the “Inhibition of parasite multiplication” value in the series on Trypanosoma brucei [7] and in the series with Trypanosoma brucei [17] was 100% in each case. Also, the “Percent inhibition” value in the series on Trypanosoma brucei [8] is on record as 100%. Moreover, in the series with MRC5 [11], the cytotoxicity at 3.13 µM stood at 100%. Also, in the series on Trypanosoma brucei [13], the Parasite growth inhibition turned out to be 100%. The cytotoxicity at 6.25 µM in the series with MRC5 [15] is 100%. This compound also showed a pIC50 in the series on Plasmodium falciparum of 7.20.
The compound `C[C@@H]1[C@H](O)[C@@H](C)/C=C/C=C/C=C/C=C/C=C/C=C/C=C/[C@H](O[C@@H]2O[C@H](C)[C@@H](O)[C@H](N)[C@@H]2O)C[C@@H]2O[C@](O)(C[C@@H](O)C[C@@H](O)[C@H](O)CC[C@@H](O)C[C@@H](O)CC(=O)O[C@H]1C)C[C@H](O)[C@H]2C(=O)O` [AMPHOTERICIN B] showed a negative-log IC50 (pIC50) with Leishmania infantum [25] of 7.30. Further, the cytotoxic concentration (CC50) with MRC5 [1] stood at 25000 nM.
